Measurements pooled from the literature.
Each line is one published result; the experiments were not run side by side.
Target: Dual specificity tyrosine-phosphorylation-regulated kinase 1B (DYRK1B, Homo sapiens, UniProt Q9Y463)

With CN(C)C(=O)Cn1cc(-c2nc([C@@](C)(c3ccc(-c4cnc(N)nc4)cc3)C3CC3)no2)cn1 the remaining binding was 98% (cell-free assay, competition with immobilised ligand; 1 µM).
With O=C(O)c1ccc2c(c1)nc(Nc1cccc(F)c1)c1ncncc12 the remaining activity was 30% (enzyme activity, inhibitor, radiometric; 1 µM).
With COc1cc2ncnc(Nc3ccc(Oc4ccccc4)c(C)c3C)c2cc1OC the inhibition was 1% (enzyme activity, inhibitor; 1 µM).
For CSc1cccnc1N1CCN(Cc2nc3ccccc3[nH]2)CC1, the remaining binding was 91% (cell-free assay, competition with immobilised ligand; 1 µM).
For COc1cccc(CCNc2nc3cc(C(=O)O)ccc3c3cnccc23)c1, the remaining activity was 123% (enzyme activity, inhibitor, radiometric; 1 µM).
The remaining binding of CC(=O)N1CCC(c2ccc(C(=O)NC(=N)N)cc2C(F)(F)F)CC1 is reported as 45% (cell-free assay, competition with immobilised ligand; 1 µM).
CS(=O)(=O)Nc1cccc(-c2csc(NC(=O)CSc3nc4nccnc4c(=O)n3CCc3ccccc3)n2)c1 has an inhibition of 0% (enzyme activity, inhibitor; 10 µM).
Cn1cnc(Br)c1C1=CN(c2ncnc3[nH]cnc23)CCS1 has an inhibition of 100% (enzyme activity, inhibitor, radiometric; 2 µM).
With O=C(NCCCC1CCCCC1)c1ccc(CNC(=O)c2cnn(-c3ccccc3)c2C(F)(F)F)cc1 the remaining binding was 100% (cell-free assay, competition with immobilised ligand; 0.1 µM).
COc1cccc(CCNc2nc3cc(C(=O)O)ccc3c3cncnc23)c1 gave a remaining activity of 112% (enzyme activity, inhibitor, radiometric; 1 µM).
The inhibition of Cn1cncc1C1=CN(c2ncnc3[nH]cnc23)CCS1 is reported as 95.3% (enzyme activity, inhibitor, radiometric; 2 µM).
For O=C(O)c1ccc2c(c1)nc(NCc1ccccc1)c1ncncc12, the remaining activity was 124% (enzyme activity, inhibitor, radiometric; 1 µM).
C[C@@H](c1cccc(C#N)c1)n1cc(Cl)cc(C(N)=O)c1=N gave a remaining binding of 37% (cell-free assay, competition with immobilised ligand; 1 µM).
O=C(O)c1ccc2c(c1)nc(NCCc1cccc(Cl)c1)c1ncncc12 has a remaining activity of 114% (enzyme activity, inhibitor, radiometric; 1 µM).
For Cc1cc(NC(=O)c2cccc3cc(-c4cccc5[nH]nc(N)c45)ccc23)ccc1F, the activity vs control was 95% (enzyme activity, inhibitor; 0.1 µM).
